The values that follow come from ChEMBL document CHEMBL3351434, “Synthesis of novel chromeno-annulated cis-fused pyrano[3,4-c]benzopyran and naphtho pyran derivatives via domino aldol-type/hetero Diels-Alder reaction and their cytotoxicity evaluation” (Bioorg Med Chem Lett, 2014).

The test system of the first data set is MCF7. Put plainly: Cytotoxicity against human MCF7 cells by MTT assay. The format is functional, cell-based.
Conditions: not given
Take `Cc1coc2c3c(ccc2c1=O)OC[C@H]1[C@@H]3c2ccc3ccccc3c2OC1(C)C`: the IC50 was > 100 µM.

For `Cc1oc2c3c(ccc2c(=O)c1C)OC[C@H]1[C@@H]3c2c(ccc(C(=O)c3ccccc3)c2O)OC1(C)C`, the IC50 was > 100 µM.

In turn, `Cc1coc2c3c(ccc2c1=O)OC[C@H]1[C@@H]3c2c(ccc(C(=O)c3ccccc3)c2O)OC1(C)C` displayed an IC50 of 6.24 µM.

On to `COc1cccc2c1C(=O)c1c(O)c3c(c(O)c1C2=O)C[C@@](O)(C(=O)CO)C[C@@H]3O[C@H]1C[C@H](N)[C@H](O)[C@H](C)O1` [DOXORUBICIN], for which half-maximal inhibition (IC50) required 1.05 µM.

In the case of `CCC(=O)c1ccc2c(c1O)[C@@H]1c3c(ccc4c(=O)c(-c5ccccc5)c(C)oc34)OC[C@@H]1C(C)(C)O2`, the IC50 was found to be 20.5 µM.

Consider `Cc1coc2c3c(ccc2c1=O)OC[C@H]1[C@@H]3c2c(ccc(C(=O)Cc3ccccc3)c2O)OC1(C)C`, for which the IC50 is > 100 µM.

Consider `Cc1oc2c3c(ccc2c(=O)c1C)OC[C@H]1[C@@H]3c2ccc3ccccc3c2OC1(C)C`, for which the IC50 was > 100 µM.

Regarding `CCC(=O)c1ccc2c(c1O)[C@H]1c3c(ccc4c(=O)c(C)coc34)OC[C@H]1C(C)(C)O2`, the IC50 was > 100 µM.

With `CC(=O)c1ccc2c(c1O)[C@H]1c3c(ccc4c(=O)c(C)coc34)OC[C@H]1C(C)(C)O2`, the IC50 is > 100 µM.

For the molecule `CCC(=O)c1ccc2c(c1O)[C@@H]1c3c(ccc4c(=O)c(C)c(C)oc34)OC[C@@H]1C(C)(C)O2`, the IC50 was > 100 µM.

For `Cc1oc2c3c(ccc2c(=O)c1C)OC[C@H]1[C@@H]3c2c(ccc(C(=O)Cc3ccccc3)c2O)OC1(C)C`, the concentration for half-maximal inhibition (IC50) is > 100 µM.

Molecule `CC(=O)c1ccc2c(c1O)[C@@H]1c3c(ccc4c(=O)c(-c5ccccc5)c(C)oc34)OC[C@@H]1C(C)(C)O2` yielded an IC50 of 11.2 µM.

Consider `CC(=O)c1ccc2c(c1O)[C@@H]1c3c(ccc4c(=O)c(C)c(C)oc34)OC[C@@H]1C(C)(C)O2`, for which the concentration for half-maximal inhibition (IC50) is > 100 µM.

Test system in the next data set: not listed separately
Put plainly: Cytotoxicity against HEK cells by MTT assay. It counts as cell-based. The following applies: human, hek293. In outline: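 Cells were HEK293, a line derived from normal human embryonic kidney, used as the non-cancer counter-screen. Viability was read by MTT following a previously reported protocol.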
As to `Cc1coc2c3c(ccc2c1=O)OC[C@H]1[C@@H]3c2c(ccc(C(=O)c3ccccc3)c2O)OC1(C)C`, the Activity entry is listed as “Non-toxic”.

With `CCC(=O)c1ccc2c(c1O)[C@@H]1c3c(ccc4c(=O)c(-c5ccccc5)c(C)oc34)OC[C@@H]1C(C)(C)O2`, the Activity entry is reported as “Non-toxic”.

In the case of `CC(=O)c1ccc2c(c1O)[C@@H]1c3c(ccc4c(=O)c(-c5ccccc5)c(C)oc34)OC[C@@H]1C(C)(C)O2`, the Activity entry is given as “Non-toxic”.

The subject of another data set is MDA-MB-231. Put plainly: Cytotoxicity against human MDA-MB-231 cells by MTT assay. The format is functional, cell-based.
Conditions: not given
`Cc1coc2c3c(ccc2c1=O)OC[C@H]1[C@@H]3c2ccc3ccccc3c2OC1(C)C`: the IC50 was > 100 µM.

Take `Cc1oc2c3c(ccc2c(=O)c1C)OC[C@H]1[C@@H]3c2c(ccc(C(=O)c3ccccc3)c2O)OC1(C)C`: the IC50 is > 100 µM.

As to `Cc1coc2c3c(ccc2c1=O)OC[C@H]1[C@@H]3c2c(ccc(C(=O)c3ccccc3)c2O)OC1(C)C`, the IC50 was 5.68 µM.

In turn, `COc1cccc2c1C(=O)c1c(O)c3c(c(O)c1C2=O)C[C@@](O)(C(=O)CO)C[C@@H]3O[C@H]1C[C@H](N)[C@H](O)[C@H](C)O1` [DOXORUBICIN] gave an IC50 of 0.5 µM.

With `CCC(=O)c1ccc2c(c1O)[C@@H]1c3c(ccc4c(=O)c(-c5ccccc5)c(C)oc34)OC[C@@H]1C(C)(C)O2`, 6.15 µM corresponded to half-maximal inhibition (IC50).

As to `Cc1coc2c3c(ccc2c1=O)OC[C@H]1[C@@H]3c2c(ccc(C(=O)Cc3ccccc3)c2O)OC1(C)C`, the IC50 was > 100 µM.

In the case of `Cc1oc2c3c(ccc2c(=O)c1C)OC[C@H]1[C@@H]3c2ccc3ccccc3c2OC1(C)C`, the IC50 was > 100 µM.

As to `CCC(=O)c1ccc2c(c1O)[C@H]1c3c(ccc4c(=O)c(C)coc34)OC[C@H]1C(C)(C)O2`, the IC50 is > 100 µM.

For `CC(=O)c1ccc2c(c1O)[C@H]1c3c(ccc4c(=O)c(C)coc34)OC[C@H]1C(C)(C)O2`, the IC50 is > 100 µM.

As for `CCC(=O)c1ccc2c(c1O)[C@@H]1c3c(ccc4c(=O)c(C)c(C)oc34)OC[C@@H]1C(C)(C)O2`, the IC50 was > 100 µM.

Consider `Cc1oc2c3c(ccc2c(=O)c1C)OC[C@H]1[C@@H]3c2c(ccc(C(=O)Cc3ccccc3)c2O)OC1(C)C`, for which the IC50 is > 100 µM.

The molecule `CC(=O)c1ccc2c(c1O)[C@@H]1c3c(ccc4c(=O)c(-c5ccccc5)c(C)oc34)OC[C@@H]1C(C)(C)O2` displayed a half-maximal inhibitory concentration (IC50) of 46.8 µM.

Consider `CC(=O)c1ccc2c(c1O)[C@@H]1c3c(ccc4c(=O)c(C)c(C)oc34)OC[C@@H]1C(C)(C)O2`, for which the IC50 was > 100 µM.

The test system of another data set is A549. In words: Cytotoxicity against human A549 cells by MTT assay. The format is functional, cell-based.
Conditions: not given
As for `Cc1coc2c3c(ccc2c1=O)OC[C@H]1[C@@H]3c2ccc3ccccc3c2OC1(C)C`, the IC50 is > 100 µM.

For `Cc1oc2c3c(ccc2c(=O)c1C)OC[C@H]1[C@@H]3c2c(ccc(C(=O)c3ccccc3)c2O)OC1(C)C`, the IC50 was > 100 µM.

With `Cc1coc2c3c(ccc2c1=O)OC[C@H]1[C@@H]3c2c(ccc(C(=O)c3ccccc3)c2O)OC1(C)C`, the IC50 stood at 17 µM.

`CCC(=O)c1ccc2c(c1O)[C@@H]1c3c(ccc4c(=O)c(-c5ccccc5)c(C)oc34)OC[C@@H]1C(C)(C)O2` gave an IC50 of 19.3 µM.

As to `Cc1coc2c3c(ccc2c1=O)OC[C@H]1[C@@H]3c2c(ccc(C(=O)Cc3ccccc3)c2O)OC1(C)C`, the IC50 is > 100 µM.

For the molecule `Cc1oc2c3c(ccc2c(=O)c1C)OC[C@H]1[C@@H]3c2ccc3ccccc3c2OC1(C)C`, the IC50 is > 100 µM.

As to `CCC(=O)c1ccc2c(c1O)[C@H]1c3c(ccc4c(=O)c(C)coc34)OC[C@H]1C(C)(C)O2`, the IC50 was > 100 µM.

For the molecule `CC(=O)c1ccc2c(c1O)[C@H]1c3c(ccc4c(=O)c(C)coc34)OC[C@H]1C(C)(C)O2`, the IC50 is > 100 µM.

As for `CCC(=O)c1ccc2c(c1O)[C@@H]1c3c(ccc4c(=O)c(C)c(C)oc34)OC[C@@H]1C(C)(C)O2`, the IC50 was > 100 µM.

With `Cc1oc2c3c(ccc2c(=O)c1C)OC[C@H]1[C@@H]3c2c(ccc(C(=O)Cc3ccccc3)c2O)OC1(C)C`, the IC50 is > 100 µM.

For the molecule `CC(=O)c1ccc2c(c1O)[C@@H]1c3c(ccc4c(=O)c(-c5ccccc5)c(C)oc34)OC[C@@H]1C(C)(C)O2`, inhibition was half-maximal at 2.53 µM (IC50).

`CC(=O)c1ccc2c(c1O)[C@@H]1c3c(ccc4c(=O)c(C)c(C)oc34)OC[C@@H]1C(C)(C)O2`: the IC50 was > 100 µM.

Another data set deals with HeLa. Put plainly: Cytotoxicity against human HeLa cells by MTT assay. The format is functional, cell-based.
Conditions: not given
Turning to `Cc1coc2c3c(ccc2c1=O)OC[C@H]1[C@@H]3c2ccc3ccccc3c2OC1(C)C`, the IC50 was > 100 µM.

For `Cc1oc2c3c(ccc2c(=O)c1C)OC[C@H]1[C@@H]3c2c(ccc(C(=O)c3ccccc3)c2O)OC1(C)C`, the IC50 is > 100 µM.

`Cc1coc2c3c(ccc2c1=O)OC[C@H]1[C@@H]3c2c(ccc(C(=O)c3ccccc3)c2O)OC1(C)C`: half-maximal inhibition (IC50) was put at 1.5 µM.

For the molecule `CCC(=O)c1ccc2c(c1O)[C@@H]1c3c(ccc4c(=O)c(-c5ccccc5)c(C)oc34)OC[C@@H]1C(C)(C)O2`, half-maximal inhibition (IC50) was put at 18.2 µM.

`Cc1coc2c3c(ccc2c1=O)OC[C@H]1[C@@H]3c2c(ccc(C(=O)Cc3ccccc3)c2O)OC1(C)C`: the IC50 was > 100 µM.

As for `Cc1oc2c3c(ccc2c(=O)c1C)OC[C@H]1[C@@H]3c2ccc3ccccc3c2OC1(C)C`, the IC50 was > 100 µM.

As to `CCC(=O)c1ccc2c(c1O)[C@H]1c3c(ccc4c(=O)c(C)coc34)OC[C@H]1C(C)(C)O2`, the 50% inhibitory concentration (IC50) is > 100 µM.

Take `CC(=O)c1ccc2c(c1O)[C@H]1c3c(ccc4c(=O)c(C)coc34)OC[C@H]1C(C)(C)O2`: the IC50 was > 100 µM.

`CCC(=O)c1ccc2c(c1O)[C@@H]1c3c(ccc4c(=O)c(C)c(C)oc34)OC[C@@H]1C(C)(C)O2`: the IC50 is > 100 µM.

`Cc1oc2c3c(ccc2c(=O)c1C)OC[C@H]1[C@@H]3c2c(ccc(C(=O)Cc3ccccc3)c2O)OC1(C)C`: the IC50 was > 100 µM.

In turn, `CC(=O)c1ccc2c(c1O)[C@@H]1c3c(ccc4c(=O)c(-c5ccccc5)c(C)oc34)OC[C@@H]1C(C)(C)O2` yielded an IC50 of 4.81 µM.

For `CC(=O)c1ccc2c(c1O)[C@@H]1c3c(ccc4c(=O)c(C)c(C)oc34)OC[C@@H]1C(C)(C)O2`, the IC50 is > 100 µM.
